Assay results: paper PMC2668958 (Combinatorial chemistry & high throughput screening, 2008)
pIC50: −log10 of the molar value.

What was measured:
Glucocerebrosidase (GC) [1] = target: T1, Glucocerebrosidase (GC) (Homo sapiens, UniProt P04062, R534H); assay: Res-β-Glc; assay type: biochemical
T1 sequence (P04062 40-536 R534H): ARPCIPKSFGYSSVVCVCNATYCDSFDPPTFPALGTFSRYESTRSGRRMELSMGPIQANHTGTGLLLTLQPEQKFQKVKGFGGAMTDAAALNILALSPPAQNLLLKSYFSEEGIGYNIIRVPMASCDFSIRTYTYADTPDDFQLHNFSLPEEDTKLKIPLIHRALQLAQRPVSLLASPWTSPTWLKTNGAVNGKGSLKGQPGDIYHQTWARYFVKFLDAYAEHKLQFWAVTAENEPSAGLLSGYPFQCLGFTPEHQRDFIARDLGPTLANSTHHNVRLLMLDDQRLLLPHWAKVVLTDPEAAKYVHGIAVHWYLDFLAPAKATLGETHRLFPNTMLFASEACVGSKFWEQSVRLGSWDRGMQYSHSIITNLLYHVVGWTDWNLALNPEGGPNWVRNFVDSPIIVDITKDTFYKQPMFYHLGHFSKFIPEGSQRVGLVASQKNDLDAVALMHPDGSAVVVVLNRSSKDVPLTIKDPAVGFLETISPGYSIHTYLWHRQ

[2] = CBE solutions in DMSO left at RT for more than a few hours (data not shown)
Glucocerebrosidase (GC) [3] = target: T1, Glucocerebrosidase (GC); assay: 4MU-β-Glc; assay type: biochemical; conditions: read-out: IC50 in the "blue" GC assay; known GC inhibitors; 800 μM 4MU-β-Glc, 1.9 nM enzyme
Glucocerebrosidase (GC) [4] = target: T1, Glucocerebrosidase (GC); assay: "blue" GC enzyme kinetic assay, 384-well; assay type: biochemical; conditions: substrate of "blue" assay, 1.9 nM enzyme
Method in brief: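 384-well format. 1.9 nM GC in pH 5.9 buffer (50 mM citric acid, 176 mM K2HPO4, 0.01% Tween-20, 10 mM sodium taurocholate). Reaction started with 4MU-β-Glc at final 3000–23.4 μM (1:2 series, eight levels), run at RT. Separate plates were stopped with 1 M NaOH/1 M glycine pH 10 at 2, 4, 6, 8, 10 and 12 min and read at 440 nm. Product was quantified from a 4-methylumbelliferone standard curve.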

Glucocerebrosidase (GC) [5] = target: T1, Glucocerebrosidase (GC); assay: "red" GC enzyme kinetic assay, 384-well; assay type: biochemical; conditions: substrate of "red" assay, 1.9 nM enzyme
Method in brief: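 Kinetics were run in 384-well plates with 1.9 nM GC in pH 5.9 citrate/K2HPO4 buffer containing 0.01% Tween-20 and 10 mM sodium taurocholate. Res-β-Glc was added at final 100, 60, 40, 20, 10, 5 and 2.5 μM at RT, with no stop step. One plate was read continuously for 610 nm emission at 2 min intervals. Product was converted using a resorufin standard curve in assay buffer.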

[6] = varied substrate concentrations

CC[N+](CC)(CC)CCOc1cccc(OCC[N+](CC)(CC)CC)c1OCC[N+](CC)(CC)CC [compound 3, Gallamine triethiodide]
pIC50 (Glucocerebrosidase (GC) [1]): 5.44

CN[C@@H](C)[C@H](O)c1ccccc1 [compound 1, (-)-Ephedrine hemisulfate]
pIC50 (Glucocerebrosidase (GC) [1]): 6.10

C[N+]1(C)CCN(c2ccccc2)CC1 [compound 6, 1,1-Dimethyl-4-phenyl-piperazinium iodide]
pIC50 (Glucocerebrosidase (GC) [1]): 5.17

O=C(/C=C/c1ccc(O)cc1)c1ccc(O)cc1O [compound 2, Isoliquiritigenin]
pIC50 (Glucocerebrosidase (GC) [1]): 5.59

O[C@H]1[C@H](O)[C@@H](O)[C@@H]2O[C@@H]2[C@@H]1O [CBE, Conduritol β-epoxide]
shift of IC50 value [2]: 2- to 10 fold
pIC50 (Glucocerebrosidase (GC) [1]; read-out: IC50 in the "red" GC assay, known GC inhibitors, 30 μM Res-β-Glc, 1.9 nM enzyme): 4.89
pIC50 (Glucocerebrosidase (GC) [3]): 4.81

Cc1cc(=O)oc2cc(O[C@@H]3O[C@H](CO)[C@@H](O)[C@H](O)[C@H]3O)ccc12 [4MU-β-Glc, 4-methylumbelliferyl β-D-glucopyranoside]
Vmax (Glucocerebrosidase (GC) [4]): 1.56 pmol/min
Km (Glucocerebrosidase (GC) [4]; [6]): 768 µM

O=c1c2ccccc2[se]n1-c1ccccc1 [compound 10, Ebselen]
pIC50 (Glucocerebrosidase (GC) [1]): 6.20

N.N.[Cl][Pt][Cl] [Cisplatin]
GC inhibitory activity on hit confirmation (Glucocerebrosidase (GC) [1]; neat samples of primary hits, "red" GC enzyme assay): inactive

O=c1ccc2nc3ccc(O[C@@H]4O[C@H](CO)[C@@H](O)[C@H](O)[C@H]4O)cc3oc-2c1 [Res-β-Glc, Resorufin β-D-glucopyranoside]
Vmax (Glucocerebrosidase (GC) [5]): 7.11 pmol/min
Km (Glucocerebrosidase (GC) [5]; [6]): 33 µM
